# pIC50: −log10 of the molar value.
# Key:
# [1] = test system: T1, Receptor-type tyrosine-protein kinase FLT3 (Homo sapiens), P36888 [D835Y]; assay: Inhibition of Flt3 D835Y mutant (unknown origin) at 0.1 uM
# T1 sequence (whole entry): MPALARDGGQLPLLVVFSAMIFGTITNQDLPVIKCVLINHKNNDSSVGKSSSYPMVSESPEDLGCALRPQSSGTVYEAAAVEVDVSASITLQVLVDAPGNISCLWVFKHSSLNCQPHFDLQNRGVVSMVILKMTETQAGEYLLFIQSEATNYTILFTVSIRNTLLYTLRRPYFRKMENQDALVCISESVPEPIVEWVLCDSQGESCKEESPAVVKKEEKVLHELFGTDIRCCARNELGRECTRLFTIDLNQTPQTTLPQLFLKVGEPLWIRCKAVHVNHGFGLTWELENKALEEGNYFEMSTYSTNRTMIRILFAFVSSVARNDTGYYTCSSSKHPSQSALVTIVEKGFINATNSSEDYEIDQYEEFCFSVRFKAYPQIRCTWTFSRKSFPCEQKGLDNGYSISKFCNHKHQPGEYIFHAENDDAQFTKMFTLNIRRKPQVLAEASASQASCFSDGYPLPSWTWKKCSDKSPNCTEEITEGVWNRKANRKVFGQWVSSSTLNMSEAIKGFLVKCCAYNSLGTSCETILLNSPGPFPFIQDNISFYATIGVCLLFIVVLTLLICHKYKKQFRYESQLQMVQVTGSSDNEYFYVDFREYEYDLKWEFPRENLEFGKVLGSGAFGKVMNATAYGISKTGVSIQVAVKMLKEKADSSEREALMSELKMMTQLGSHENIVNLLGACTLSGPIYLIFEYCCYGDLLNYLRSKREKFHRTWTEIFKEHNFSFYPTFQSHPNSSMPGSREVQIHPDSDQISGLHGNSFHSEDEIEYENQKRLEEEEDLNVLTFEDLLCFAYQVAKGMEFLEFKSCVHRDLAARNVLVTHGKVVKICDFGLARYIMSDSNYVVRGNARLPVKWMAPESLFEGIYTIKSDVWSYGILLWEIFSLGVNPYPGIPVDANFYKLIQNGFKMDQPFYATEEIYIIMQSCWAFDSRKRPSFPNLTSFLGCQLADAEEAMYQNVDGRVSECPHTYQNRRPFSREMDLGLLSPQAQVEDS
# In short: (§1)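 Kinase selectivity panel of 298 kinases, test compound at 0.1 μM, percent inhibition reported.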
# [2] = biological target: T2, Dual specificity mitogen-activated protein kinase kinase 7 (Homo sapiens, UniProt O14733); assay: Inhibition of MKK7 (unknown origin)
# T2 sequence (O14733 whole entry): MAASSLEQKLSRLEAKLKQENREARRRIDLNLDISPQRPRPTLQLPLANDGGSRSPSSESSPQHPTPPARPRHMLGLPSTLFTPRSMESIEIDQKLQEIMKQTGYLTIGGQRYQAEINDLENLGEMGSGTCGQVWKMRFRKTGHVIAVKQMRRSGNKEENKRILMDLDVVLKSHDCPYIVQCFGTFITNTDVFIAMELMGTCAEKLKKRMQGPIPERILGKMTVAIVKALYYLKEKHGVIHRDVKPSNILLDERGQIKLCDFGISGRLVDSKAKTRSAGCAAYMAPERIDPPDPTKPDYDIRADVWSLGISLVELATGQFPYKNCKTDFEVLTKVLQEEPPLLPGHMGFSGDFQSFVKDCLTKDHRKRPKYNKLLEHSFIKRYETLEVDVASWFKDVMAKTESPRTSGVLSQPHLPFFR
# [3] = Plasma clearance in rat at 1 mg/kg, iv and 5 mg/kg, po; format: ADME, organism-based
# In short: (§2)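 Single-compound PK. Intravenous dose 1 mg/kg given as a 60% PEG solution. Oral dose 5 mg/kg given as an aqueous suspension in 1% methylcellulose. Plasma clearance, steady-state volume of distribution, half-life and oral bioavailability were determined from these doses.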
# [4] = Plasma clearance in cynomolgus monkey at 1 mg/kg, iv and 5 mg/kg, po; format: ADME, organism-based, Macaca fascicularis; in short: as §2
# DRG neuron = assay: (§3) Neuroprotective activity in E14.5 rat embryo DRG neurons; format: functional
# In short: (§4)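 DRG neurons freshly dissected from E14.5 rat embryos, plated at 1200−2000 cells/well on an astrocyte monolayer in DMEM/F12 with N3 supplement, 0.18% glucose and 25 ng/mL NGF. 200 μM uridine and 100 μM 5-fluorodeoxyuridine added next day. Cultured 4 days before axon degeneration assay. IC50 reported.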
# [5] = as §3; format: functional; conditions: drg neuron; in short: as §4
# [6] = biological target: Mitogen-activated protein kinase kinase kinase 10 (Homo sapiens, UniProt Q02779); assay: Inhibition of MLK2 (unknown origin)
# Mitogen-activated protein kinase kinase kinase 10, sequence (Q02779 whole entry): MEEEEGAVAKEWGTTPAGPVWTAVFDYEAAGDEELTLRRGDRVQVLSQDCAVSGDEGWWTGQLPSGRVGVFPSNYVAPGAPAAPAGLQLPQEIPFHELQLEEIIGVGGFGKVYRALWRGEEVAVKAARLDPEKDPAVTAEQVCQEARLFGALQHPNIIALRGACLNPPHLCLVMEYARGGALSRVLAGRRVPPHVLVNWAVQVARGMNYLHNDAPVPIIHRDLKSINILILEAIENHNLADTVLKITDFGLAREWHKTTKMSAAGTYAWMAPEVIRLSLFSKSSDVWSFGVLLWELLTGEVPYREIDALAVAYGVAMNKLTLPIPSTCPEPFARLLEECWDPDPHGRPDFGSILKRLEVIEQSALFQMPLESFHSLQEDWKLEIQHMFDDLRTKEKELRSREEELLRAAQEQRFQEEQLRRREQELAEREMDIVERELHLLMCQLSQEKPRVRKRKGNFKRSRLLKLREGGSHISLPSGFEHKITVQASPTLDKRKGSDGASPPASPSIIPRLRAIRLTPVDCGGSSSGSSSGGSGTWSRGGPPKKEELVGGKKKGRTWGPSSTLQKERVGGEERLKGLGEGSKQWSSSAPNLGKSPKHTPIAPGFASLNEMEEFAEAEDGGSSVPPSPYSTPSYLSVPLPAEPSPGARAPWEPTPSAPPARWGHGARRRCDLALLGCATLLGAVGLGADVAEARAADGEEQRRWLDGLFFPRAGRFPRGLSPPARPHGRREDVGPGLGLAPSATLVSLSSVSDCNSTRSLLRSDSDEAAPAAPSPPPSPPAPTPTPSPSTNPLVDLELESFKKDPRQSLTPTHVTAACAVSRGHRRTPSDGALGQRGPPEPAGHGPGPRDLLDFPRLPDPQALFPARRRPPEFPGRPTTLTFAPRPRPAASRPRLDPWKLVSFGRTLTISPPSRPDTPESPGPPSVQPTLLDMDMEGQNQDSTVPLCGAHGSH
# [7] = biological target: Proto-oncogene tyrosine-protein kinase Src (Homo sapiens) (UniProt P12931); assay: Inhibition of Src_N1 (unknown origin) at 0.1 uM; in short: as §1
# Proto-oncogene tyrosine-protein kinase Src (Homo sapiens), sequence (P12931 2-536 limits assumed): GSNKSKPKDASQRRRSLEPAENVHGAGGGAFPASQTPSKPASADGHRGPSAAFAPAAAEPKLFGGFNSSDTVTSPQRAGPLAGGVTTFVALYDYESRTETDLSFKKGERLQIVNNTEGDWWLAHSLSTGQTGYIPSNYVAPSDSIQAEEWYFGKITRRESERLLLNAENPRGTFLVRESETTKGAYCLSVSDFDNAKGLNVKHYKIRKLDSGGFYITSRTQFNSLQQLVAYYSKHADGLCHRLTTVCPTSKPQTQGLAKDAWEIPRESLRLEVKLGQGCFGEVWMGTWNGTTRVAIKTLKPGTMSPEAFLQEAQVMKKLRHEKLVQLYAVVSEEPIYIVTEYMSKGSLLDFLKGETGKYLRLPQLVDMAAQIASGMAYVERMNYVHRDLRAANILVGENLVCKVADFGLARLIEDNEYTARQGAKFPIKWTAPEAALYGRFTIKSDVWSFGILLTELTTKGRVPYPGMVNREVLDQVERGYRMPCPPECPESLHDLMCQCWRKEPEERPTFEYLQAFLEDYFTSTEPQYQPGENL
# [8] = biological target: Mitogen-activated protein kinase kinase kinase 9 (Homo sapiens, UniProt P80192); assay: Inhibition of MLK1 (unknown origin)
# Mitogen-activated protein kinase kinase kinase 9, sequence (P80192 whole entry): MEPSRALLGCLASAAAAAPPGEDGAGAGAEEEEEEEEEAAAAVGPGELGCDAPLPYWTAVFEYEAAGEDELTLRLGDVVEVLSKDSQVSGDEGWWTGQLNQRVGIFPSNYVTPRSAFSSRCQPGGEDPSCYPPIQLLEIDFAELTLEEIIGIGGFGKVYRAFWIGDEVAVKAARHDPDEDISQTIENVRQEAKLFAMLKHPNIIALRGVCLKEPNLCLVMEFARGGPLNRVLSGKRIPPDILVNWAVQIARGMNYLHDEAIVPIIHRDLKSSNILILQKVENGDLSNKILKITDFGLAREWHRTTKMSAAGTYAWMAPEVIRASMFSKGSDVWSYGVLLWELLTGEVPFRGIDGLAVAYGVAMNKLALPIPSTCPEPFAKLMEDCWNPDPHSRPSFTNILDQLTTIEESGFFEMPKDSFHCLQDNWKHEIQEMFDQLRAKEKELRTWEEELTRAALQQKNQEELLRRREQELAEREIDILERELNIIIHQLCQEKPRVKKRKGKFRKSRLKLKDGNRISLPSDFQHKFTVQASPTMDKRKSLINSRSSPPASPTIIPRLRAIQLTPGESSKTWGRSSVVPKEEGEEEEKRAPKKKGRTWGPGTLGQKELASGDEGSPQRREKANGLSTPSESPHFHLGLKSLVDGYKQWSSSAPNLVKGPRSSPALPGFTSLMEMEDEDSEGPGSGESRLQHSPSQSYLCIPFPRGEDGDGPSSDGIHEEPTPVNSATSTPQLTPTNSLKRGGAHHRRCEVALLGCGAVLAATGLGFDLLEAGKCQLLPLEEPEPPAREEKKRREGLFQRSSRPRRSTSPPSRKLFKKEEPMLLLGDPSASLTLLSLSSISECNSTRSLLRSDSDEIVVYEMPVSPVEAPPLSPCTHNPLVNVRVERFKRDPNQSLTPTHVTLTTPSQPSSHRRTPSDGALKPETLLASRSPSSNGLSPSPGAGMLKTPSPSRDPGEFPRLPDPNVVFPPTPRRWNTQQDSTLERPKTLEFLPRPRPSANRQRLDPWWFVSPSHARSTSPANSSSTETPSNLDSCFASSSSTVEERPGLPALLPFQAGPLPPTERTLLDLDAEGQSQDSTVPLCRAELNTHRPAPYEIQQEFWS
# Mus musculus = assay: Neuroprotective activity against po dosed C57Bl/6 mouse optic nerve crush model assessed as reduction of phosphorylated c-Jun level in retina administered 30 mins prior to nerve crush injury measured after 6 hrs by MSD ELISA; format: functional, organism-based
# In short: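 C57Bl/6 mice dosed orally at two dose levels (MCT suspension) or vehicle, 30 min before optic nerve crush. Retinal p-c-Jun measured 6 h post-injury by MSD ELISA, expressed relative to uncrushed vehicle controls. N = 5 vehicle, 6 per treated group. Mean ± SEM.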
# [9] = biological target: Tyrosine-protein kinase SYK (Homo sapiens) (UniProt P43405); assay: Inhibition of Syk (unknown origin) at 0.1 uM; in short: as §1
# [10] = biological target: Serine/threonine-protein kinase 16 (Homo sapiens) (UniProt O75716); assay: Inhibition of STK16 (unknown origin) at 0.1 uM; in short: as §1
# Serine/threonine-protein kinase 16 (Homo sapiens), sequence (O75716 whole entry): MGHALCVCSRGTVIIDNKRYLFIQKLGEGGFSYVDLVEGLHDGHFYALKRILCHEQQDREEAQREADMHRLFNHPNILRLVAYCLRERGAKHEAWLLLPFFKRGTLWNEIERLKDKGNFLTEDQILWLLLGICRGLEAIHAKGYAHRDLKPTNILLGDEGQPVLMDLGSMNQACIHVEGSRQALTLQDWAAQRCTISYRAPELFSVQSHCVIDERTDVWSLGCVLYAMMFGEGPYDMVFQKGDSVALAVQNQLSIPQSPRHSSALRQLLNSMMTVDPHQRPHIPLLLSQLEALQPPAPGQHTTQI
# [11] = biological target: Mitogen-activated protein kinase 9 (Homo sapiens, UniProt P45984); assay: Inhibition of JNK2 (unknown origin)
# Mitogen-activated protein kinase 9, sequence (P45984 whole entry): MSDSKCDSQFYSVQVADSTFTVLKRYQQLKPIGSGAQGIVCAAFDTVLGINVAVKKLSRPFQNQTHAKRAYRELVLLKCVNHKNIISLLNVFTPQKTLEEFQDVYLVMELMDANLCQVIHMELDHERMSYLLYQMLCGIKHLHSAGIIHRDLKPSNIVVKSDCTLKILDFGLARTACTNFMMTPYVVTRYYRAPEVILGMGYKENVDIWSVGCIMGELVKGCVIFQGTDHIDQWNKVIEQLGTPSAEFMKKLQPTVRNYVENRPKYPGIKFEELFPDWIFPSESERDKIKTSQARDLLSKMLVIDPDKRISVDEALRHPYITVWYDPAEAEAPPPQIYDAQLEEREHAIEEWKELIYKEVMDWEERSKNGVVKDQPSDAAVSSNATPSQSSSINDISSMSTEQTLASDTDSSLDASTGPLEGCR
# [12] = biological target: Mitogen-activated protein kinase 8 (Homo sapiens, UniProt P45983); assay: Inhibition of JNK1 (unknown origin)
# Mitogen-activated protein kinase 8, sequence (P45983 whole entry): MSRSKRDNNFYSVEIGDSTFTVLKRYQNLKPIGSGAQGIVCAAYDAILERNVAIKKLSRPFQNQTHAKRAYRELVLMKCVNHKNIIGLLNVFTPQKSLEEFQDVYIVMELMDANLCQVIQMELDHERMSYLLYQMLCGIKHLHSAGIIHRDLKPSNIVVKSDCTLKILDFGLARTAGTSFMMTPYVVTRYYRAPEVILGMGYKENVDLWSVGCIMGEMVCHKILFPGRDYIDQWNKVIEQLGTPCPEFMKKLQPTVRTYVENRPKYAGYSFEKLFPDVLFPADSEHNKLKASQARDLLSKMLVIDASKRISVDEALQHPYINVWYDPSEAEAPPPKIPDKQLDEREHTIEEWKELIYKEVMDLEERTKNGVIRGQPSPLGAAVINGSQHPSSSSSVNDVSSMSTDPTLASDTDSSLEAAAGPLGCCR
# [13] = Volume of distribution at steady state in cynomolgus monkey at 1 mg/kg, iv and 5 mg/kg, po; format: ADME, organism-based, Macaca fascicularis; conditions: in vivo, read-out: Vdss; in short: as §2
# MDR1 = assay: Apparent permeability from apical to basolateral side in MDCK cells expressing human MDR1 at 5 uM after 60 to 180 mins by LC-MS/MS analysis; format: ADME, cell-based, Canis lupus familiaris; conditions: dog
compound,measurement,setting,value
N#Cc1ccnc(Nc2cc(C3CCN(C4COC4)CC3)cc(N3CCC(F)(F)C3)n2)c1,inhibition,[1],> 80%
same,pIC50,[2],< 5.30
same,clearance,[3],1.8 L/h/kg
same,clearance,[4],0.96 L/h/kg
same,Activity,DRG neuron,Dose-dependent effect
same,pIC50,[5],6.97
same,pIC50,[6],6.12
same,inhibition,[7],> 80%
same,pIC50,[8],7.17
same,Activity,Mus musculus,Dose-dependent effect
same,inhibition,[9],> 80%
same,inhibition,[10],> 80%
same,pIC50,[11],6.29
same,pIC50,[12],6.89
same,Vd,[13],3.1 L/kg
same,Papp A→B at 5 µM,MDR1,60 nm/s

# — ChEMBL document CHEMBL3393025, “Discovery of dual leucine zipper kinase (DLK, MAP3K12) inhibitors with activity in neurodegeneration models” (J Med Chem, 2015)
